In article PMC3654864 (Journal of medicinal chemistry, 2012):
Like-named read-outs stand apart in the source and are kept apart here.

Columns and labels:
[1] = tested on: PC3 prostate cancer cell lines; experiment: MTT cytotoxicity assay in PC3 cells; assay type: cell-based, human
[2] = pH-responsive hydrolysis to emetine in phosphate buffer, quantified by HPLC; assay type: physicochemical; settings: for activation to emetine at pH 5.5: pH 5.5, over a 48 h period; for percent emetine released (hydrolysis to emetine) at pH 6.5: phosphate buffer pH 6.5, 37 °C
Procedure, shortened: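 Pure test compound was incubated at 37 °C in aqueous phosphate buffer at pH 5.5, 6.5 or 7.4 for 24–48 h; stability at pH 7.4 was followed up to 5 days. Samples were analysed by HPLC to quantify released emetine. Percent conversion is the percent emetine in the sample mixture.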

healthy mice = experiment: In-vivo toxicity study in healthy mice; settings: for toxicity on three-week follow-up: after 100 mg/kg iv daily for five days, studied for three weeks; for appearance of mice / percent weight loss relative to control mice: 33 mg/kg; for appearance of mice: 48 hours; for percent weight loss relative to control mice: within 48 hours of daily dosing; for percent weight change within 48 hours versus control group: 100 mg/kg; for signs of toxicity: 100 mg/kg body weight daily for five days
[3] = tested on: PC3 and LNCaP prostate cancer cell lines; experiment: In-vitro cytotoxicity in PC3 and LNCaP, summary statements for both lines; assay type: cell-based, human
Procedure, shortened: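 MTT colorimetric assay on human prostate cancer cells (androgen receptor-positive LNCaP, androgen receptor-negative PC3). Cells were exposed to six concentrations of test compound for 7 days, with viable cells read spectrophotometrically on days 3, 5 and 7. IC50 was taken from the day-7 read. Emetine was run in the same assay.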

[4] = tested on: LNCaP prostate cancer cell lines; experiment: MTT cytotoxicity assay in LNCaP cells; assay type: cell-based, human; settings: 7 day, relative to compound 13
[5] = PC3, Figures 4a-f, time at which optimum IC50 is reached or pattern

For `CC[C@H]1CN2CCc3cc(OC)c(OC)cc3[C@@H]2C[C@@H]1C[C@@H]1c2cc(OC)c(OC)cc2CCN1C(=O)NCc1ccc(OC)cc1` [Compound 8], the “progress of cytotoxicity (IC50) over day 3, 5 and 7” value (“progress … over day 3, 5 and 7” below) [1] was “progressive decrease in IC50 values”.

For `CC[C@H]1CN2CCc3cc(OC)c(OC)cc3[C@@H]2C[C@@H]1C[C@@H]1c2cc(OC)c(OC)cc2CCN1C(=O)NCc1ccccc1` [Compound 7], the “progress … over day 3, 5 and 7” value [1] was “reach an optimum by day 3”.

In the case of `CC[C@H]1CN2CCc3cc(OC)c(OC)cc3[C@@H]2C[C@@H]1C[C@@H]1c2cc(OC)c(OC)cc2CCN1C(=O)/C=C\C(=O)[O-].[Na+]` [Compound 25], the “activation to emetine at pH 5.5” value [2] is reported as “activated to emetine”.

In the case of `CC[C@H]1CN2CCc3cc(OC)c(OC)cc3[C@@H]2C[C@@H]1C[C@@H]1c2cc(OC)c(OC)cc2CCN1C(=S)[S-].[Na+]` [Compound 13], the “progress … over day 3, 5 and 7” value [1, 5] is reported as “an optimum IC50 value was obtained by day 5”, the “toxicity on three-week follow-up” value (healthy mice) is reported as “no noticeable effect of toxicity” and the appearance of mice (healthy mice; iv) is reported as “appeared healthy with no noticeable signs of toxicity”. The “percent weight loss relative to control mice” value (healthy mice; iv) was “no significant difference”, the “percent weight change within 48 hours versus control group” value (healthy mice; iv) was “very similar to that obtained for the control group” and the signs of toxicity (healthy mice; iv) was “no sign of toxicity”. The “activation to emetine at pH 5.5” value [2] was “activated to emetine”, the “percent hydrolysis to emetine at pH 5.5” value ([2]; phosphate buffer pH 5.5, 37 °C, within 48 hours) was “about 94.5%” and the “percent emetine released (hydrolysis to emetine) at pH 6.5” value (“percent emetine released” below) ([2]; within 48 hours) was 13.2%. The “7th day IC50 fold higher than emetine” value ([3]; LNCaP and PC3, 7th day, relative to emetine) was “about 3 fold”.

With `CC[C@H]1CN2CCc3cc(OC)c(OC)cc3[C@@H]2C[C@@H]1C[C@@H]1c2cc(OC)c(OC)cc2CCN1S(=O)(=O)c1ccc(OC)cc1` [Compound 12] the “progress … over day 3, 5 and 7” value [1] was “an optimum IC50 value was obtained by day 5”.

With `CC[C@H]1CN2CCc3cc(OC)c(OC)cc3[C@@H]2C[C@@H]1C[C@@H]1c2cc(OC)c(OC)cc2CCN1C(=O)/C=C(/C)C(=O)O` [Compound 22] the “activation to emetine at pH 5.5” value [2] was “activated to emetine” and the “percent emetine released” value ([2]; within 48 hours) was about 80%.

In the case of `CC[C@H]1CN2CCc3cc(OC)c(OC)cc3[C@@H]2C[C@@H]1C[C@@H]1c2cc(OC)c(OC)cc2CCN1C(=O)OCc1ccccc1` [Compound 15], the “progress … over day 3, 5 and 7” value [1, 5] is reported as “progressive decrease in IC50 values”.

In the case of `CC[C@H]1CN2CCc3cc(OC)c(OC)cc3[C@@H]2C[C@@H]1C[C@@H]1c2cc(OC)c(OC)cc2CCN1C(=S)NCc1ccc(OC)cc1` [Compound 5], the “progress … over day 3, 5 and 7” value [1, 5] is reported as “an optimum IC50 value was obtained by day 5”.

With `CC[C@H]1CN2CCc3cc(OC)c(OC)cc3[C@@H]2C[C@@H]1C[C@@H]1c2cc(OC)c(OC)cc2CCN1C(=O)CCC(=O)[O-].[Na+]` [Compound 24] the “progress … over day 3, 5 and 7” value [1] was “an optimum IC50 value was obtained by day 5”.

In the case of `CC[C@H]1CN2CCc3cc(OC)c(OC)cc3[C@@H]2C[C@@H]1C[C@@H]1c2cc(OC)c(OC)cc2CCN1C(=O)/C=C(/C)C(=O)[O-].[Na+]` [Compound 26], the “progress … over day 3, 5 and 7” value [1] is reported as “an optimum IC50 value was obtained by day 5”, the “toxicity on three-week follow-up” value (healthy mice) is reported as “no noticeable effect of toxicity” and the “percent weight change within 48 hours versus control group” value (healthy mice; iv) is reported as “very similar to that obtained for the control group”. For the same compound, the signs of toxicity (healthy mice; iv) was “no sign of toxicity”, the “activation to emetine at pH 5.5” value [2] was “activated to emetine” and the “percent emetine released” value ([2]; within 48 hours) was “about 50%”.

In the case of `CC[C@H]1CN2CCc3cc(OC)c(OC)cc3[C@@H]2C[C@@H]1C[C@@H]1c2cc(OC)c(OC)cc2CCN1C(=O)/C=C\C(=O)O` [Compound 21], the “activation to emetine at pH 5.5” value [2] is reported as “activated to emetine” and the “percent emetine released” value ([2]; within 48 hours) is reported as “about 50%”.

For `CC[C@H]1CN2CCc3cc(OC)c(OC)cc3[C@@H]2C[C@@H]1C[C@@H]1c2cc(OC)c(OC)cc2CCN1C(=S)SCc1ccccc1` [Compound 14], the “fold increase of IC50 relative to 13” value [4] was “about 24 fold”, the “fold increase of IC50 relative to 13” value ([1]; PC3, 7 day, relative to compound 13) was about 18 fold and the “progress … over day 3, 5 and 7” value [1, 5] was “progressive decrease in IC50 values”.

In the case of `CC[C@H]1CN2CCc3cc(OC)c(OC)cc3[C@@H]2C[C@@H]1C[C@H]1NCCc2cc(OC)c(OC)cc21.Cl.Cl` [emetine, Emetine, reference compound], the lethality (healthy mice; iv, 33 mg/kg body weight, within the period of study) is reported as “did not kill the mice”, the “average weight loss over a 48 hour period” value (healthy mice; iv, 33 mg/kg daily dosing) is reported as “about 3.6%” and the appearance of mice (healthy mice; iv) is reported as “appeared lethargic”. The “percent weight loss relative to control mice” value (healthy mice; iv) was “about 4”, the lethality (healthy mice; iv, single dose 100 mg/kg body weight, within 48 hours) was “killed all three mice” and the IC50 ([3]; Homo sapiens, LNCaP, read-out: IC50 range of emetine) was 23.7 to 32.9 nM.

With `CC[C@H]1CN2CCc3cc(OC)c(OC)cc3[C@@H]2C[C@@H]1C[C@@H]1c2cc(OC)c(OC)cc2CCN1C(=O)/C=C(/CC(=O)[O-])C(=O)[O-].[Na+].[Na+]` [Compound 27] the “activation to emetine at pH 5.5” value [2] was “activated to emetine”.

In the case of `CC[C@H]1CN2CCc3cc(OC)c(OC)cc3[C@@H]2C[C@@H]1C[C@@H]1c2cc(OC)c(OC)cc2CCN1C(=S)NCc1ccc(Cl)cc1` [Compound 6], the “progress … over day 3, 5 and 7” value [1, 5] is reported as “reach an optimum by day 3”.

For `CC[C@H]1CN2CCc3cc(OC)c(OC)cc3[C@@H]2C[C@@H]1C[C@@H]1c2cc(OC)c(OC)cc2CCN1C(=O)NCc1ccc(Cl)cc1` [Compound 9], the “progress … over day 3, 5 and 7” value [1, 5] was “reach an optimum by day 3”.
